High-throughput results from PubChem.
Most compounds without a hit are left out; they make up all but 1.7% or so of the library.
CAL PDZ FP-1 – CAL PDZ (human) peptide binding inhibition; Q9HD26; hit rate 0.92% among 300,000; inhibition, % at 24.9 µM; purified CAL PDZ, TMR-peptide fluorescence polarization, 1 h;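 active = mean inhibition of at least 30% with at least half of replicates also reaching 30%; inconclusive = no clear call, values can overlap the other calls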;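 note: 0% = DMSO neutral control and 100% = excess unlabeled competitor peptide PRC23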
ARNT-TACC3 inh – disruptors of human ARNT/TACC3 interaction. AlphaScreen His-ARNT PAS-B/GST-TACC3 binding, luminescence; TACC3 fragment carries E629A point mutation. inhibition, % at 9.99 µM. hit rate 0.66% among 390,000. AID 623870;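 active = mean inhibition of replicates at least 50% and at least half of replicates each reaching 50%; inconclusive = half or more replicates reach 50% but mean below 50%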;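 note: 0% = complete ARNT plus TACC3 wells and 100% = ARNT alone without TACC3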
Rce1 inhib – yeast Ras-converting enzyme inhibition; Q03530; yeast membranes, quenched prenylated peptide cleavage fluorescence; calls only; hit rate 0.27% among 290,000; AID 2563;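 active = fall in fluorescence gain of 50% or more versus controls, with final raw signal at or below 3038400; inconclusive = same 50% fall but final raw signal above 3038400; inactive = fall in fluorescence gain under 50%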;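 note: plate controls were neutral control wells for no effect and wells lacking membranes for full effect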
Target sequence (Q03530 whole entry, looked up): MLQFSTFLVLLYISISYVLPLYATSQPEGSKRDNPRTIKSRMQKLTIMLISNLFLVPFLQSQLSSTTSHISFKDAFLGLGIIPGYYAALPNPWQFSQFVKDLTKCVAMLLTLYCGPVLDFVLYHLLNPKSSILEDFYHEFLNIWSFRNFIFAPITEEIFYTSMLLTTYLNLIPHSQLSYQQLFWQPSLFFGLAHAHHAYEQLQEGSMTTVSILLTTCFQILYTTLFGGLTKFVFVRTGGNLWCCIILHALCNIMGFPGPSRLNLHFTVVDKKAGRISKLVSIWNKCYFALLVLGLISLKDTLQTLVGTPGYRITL
CAL PDZ FP-2 – blocks peptide binding to human CAL PDZ domain | AID 504414 | purified CAL PDZ, TMR-peptide fluorescence polarization, 1 h | Q9HD26 | hit rate 0.02% among 330,000 | inhibition, % at 20 µM;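 active = highest replicate inhibition of at least 40%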;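 note: plate controls were DMSO neutral control wells for no effect and unlabeled competitor peptide control wells for full effect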
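Assay system – tagged CAL PDZ protein CerCALP, purified · Timing – 1 h at RT · Compound – single point, 20 µM · Measured by – fluorescence polarization from S- and P-plane intensities, G-factor corrected · Evaluation – inhibition from polarization loss · Probe or stimulus – TMR reporter peptide T*-PRC34 · Buffer or medium – pH 7.4 phosphate-saline buffer, reducing agent, detergent, IgG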
AI-2 QS modul – modulates the Vibrio harveyi AI-2 quorum sensing system | Vibrio harveyi JMH597 AI-2 luminescence/OD600 ratio, 9 h; active compounds read low; strain lacks LuxN and CqsS sensors; 0 = neutral-control median | activity change, % at 7.5 µM | hit rate 0.4% among 300,000; in the data active = activity change below about -75%, passing the limit was not always enough; inconclusive = no clear call, values can overlap the other calls;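 note: luminescence divided by OD600 gain over 9 h not by final OD600 alone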
JMH597 growth rt – retest Vibrio harveyi JMH597 growth inhibition; shares compounds with AI-2 QS modul; OD600 absorbance, 9 h; lacks LuxN and CqsS sensors; growth inhibition, % at 7.5 µM; hit rate 1% among 750; AID 2726;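 active = every replicate shows growth inhibition above 50%; inconclusive = at least half, but not all, replicates pass that cutoff; inactive = fewer than half of replicates pass it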
BB721 const-QS lum – retest counter-screen: lowers luminescence of constitutive-QS Vibrio harveyi BB721; shares compounds with AI-2 QS modul; 9 h; inhibition, % at 7.5 µM; hit rate 95% among 750; AID 2727;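 active = inhibition above about 80% in every replicate, not just on average, limit read from the data; inconclusive = at least half of replicates past the limit, but not all; inactive = fewer than half of replicates past the limit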
BB721 growth rt – retest: inhibitors of Vibrio harveyi BB721 growth | shares compounds with AI-2 QS modul | OD600 absorbance, 9 h | growth inhibition, % at 7.5 µM | hit rate 3% among 750;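 active = every replicate shows growth inhibition above 50%; inconclusive = at least half but not all replicates above 50% inhibition; inactive = under half of replicates above 50% inhibition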
AI-2 QS JMH597 – Vibrio harveyi AI-2 signaling luminescence modulation – JMH597 strain, confirmation; Vibrio harveyi JMH597 AI-2 quorum sensing luminescence, 9 h; luxN and CqsS knockout, AI-2 only; shares compounds with AI-2 QS modul; AID 2736; inhibition, % at 7.5 µM; hit rate 97% among 750;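 active = every replicate shows more than 75% inhibition of signal versus neutral control wells; inconclusive = half to three quarters of replicates exceed 75% inhibition; inactive = fewer than half of replicates exceed 75% inhibition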
* hit, by the source's call; i = inactive; ? = inconclusive; nt = no result given.

SMILES	CAL PDZ FP-1	ARNT-TACC3 inh	Rce1 inhib	CAL PDZ FP-2	AI-2 QS modul	JMH597 growth rt	BB721 const-QS lum	BB721 growth rt	AI-2 QS JMH597
COC(=O)c1ccc(-c2noc(CN3C[C@H]4CC[C@H]3C4)n2)cc1	-6	nt	i	-2	-84*	-9	94*	1	96*
Cc1ncn(-c2ccc(C(=O)Oc3ccccc3)cn2)n1	-1	-1	i	-2	-87*	19	93*	1	96*
CN(c1ccccc1)S(=O)(=O)c1cccc(NC(=O)Cn2cnc3ccccc3c2=O)c1	-2	4	i	-3	-93*	55	99*	88*	99*
C[C@H](CO)N1C[C@H](C)[C@@H](CN(C)C)OCCCC[C@H](C)Oc2ccc(NC(=O)Nc3cccc4ccccc34)cc2C1=O	nt	-6	nt	nt	nt	nt	nt	nt	nt
Clc1cccc(CSc2nc3ccncc3[nH]2)c1	-3	0	i	-1	-89*	-38	96*	-33	96*
COc1cc(CCNC2=CC(=O)c3ncccc3C2=O)ccc1O	-3	37*	nt	0	nt	nt	nt	nt	nt
c1ccc(OCCCc2nc(-c3cccnc3)no2)cc1	-6	2	i	0	-93*	7	98*	-15	99*
CC(C)(C)c1cc(OC(=O)c2ccccc2F)ccc1O	-1	-5	i	0	-86*	8	97*	26	97*
O=C(NCc1ccccc1Cl)C(=O)c1c[nH]c2ccccc12	-2	nt	i	-2	-83*	-15	94*	16	95*
O=C(COc1ncnc2ccccc12)Nc1cccc([N+](=O)[O-])c1	0	-4	i	-1	-96*	-9	98*	-41	99*
O=C(Nc1cccc2ccccc12)c1cccc(F)c1	3	-3	i	0	5	nt	nt	nt	nt
O=C(Nc1ccc2c(c1)OCO2)OCc1ccccc1	nt	-9	i	-1	-93*	-4	98*	18	98*
CC(C)c1ccc(CNc2ncc(Br)cn2)cc1	-3	-6	i	1	5	nt	nt	nt	nt
CN1C(=O)CC(N2CCN(c3ncccn3)CC2)C1=O (centres undefined)	-2	nt	i	-3	-6	nt	nt	nt	nt
CC(=O)c1cnn(-c2cc(Oc3cccc(C)c3)ncn2)c1C	-3	-6	i	-3	17	nt	nt	nt	nt
CCOc1cccc(-c2nn3c(-c4cc(C)[nH]n4)nnc3s2)c1	-4	15	i	-4	27	nt	nt	nt	nt
Cc1csc(=O)n1CCC(=O)OC(C)C(=O)Nc1ccc(N2CCOCC2)cc1 (centres undefined)	6	0	nt	0	nt	nt	nt	nt	nt
OCCN=C1CCCc2c1[nH]c1ccc(Br)cc21	-3	4	i	0	31	nt	nt	nt	nt
O=C(COC(=O)c1ccc(Cl)s1)c1cc2ccccc2o1	1	-5	i	-1	-95*	21	99*	29	99*
Cc1ccc(N=Cc2c(O)c3ccccc3oc2=O)c(C)c1	-2	-3	i	-1	20	nt	nt	nt	nt
CCCCC(=O)NC(c1ccccc1)c1ccc2cccnc2c1O (centres undefined)	nt	-17	nt	0	nt	nt	nt	nt	nt
Cc1ccc(C(=O)NCCc2ccc(S(=O)(=O)N3CCCC3)cc2)cc1	44*	-4	i	0	-79*	20	93*	12	96*
Cc1ccc(NC(=O)Cn2nnc3ccccc3c2=O)cc1C	2	-13	i	0	-93*	-7	99*	8	99*
O=C(Nc1cccc(C(F)(F)F)c1)C1CCN(S(=O)(=O)c2cccnc2)CC1	nt	-1	i	0	-83*	-29	92*	28	94*
O=C(Cn1nnc(-c2ccccc2)n1)c1ccccc1	2	-5	i	-3	-94*	28	98*	2	99*
SMILES	CAL PDZ FP-1	ARNT-TACC3 inh	Rce1 inhib	CAL PDZ FP-2	AI-2 QS modul	JMH597 growth rt	BB721 const-QS lum	BB721 growth rt	AI-2 QS JMH597
COc1cccc(NC(=O)Cc2ccc3ccccc3c2)c1	-5	22	i	0	-84*	22	89*	14	92*
CC(C)c1ccc(CNc2ccc([N+](=O)[O-])cn2)cc1	9	-3	i	0	-55	nt	nt	nt	nt
CC(=O)NC/C(C)=N\Nc1ccc([N+](=O)[O-])cc1	-5	2	i	-3	-86*	13	96*	55*	96*
CC(C)NC(=O)N1[C@@H](CO)[C@H](c2ccccc2)[C@@H]1CN(C)C(=O)c1cccnc1	nt	-9	nt	nt	nt	nt	nt	nt	nt
Cc1ccc(S(=O)(=O)NNC(=S)NCC2CCCO2)cc1 (centres undefined)	-1	-2	i	0	4	nt	nt	nt	nt
Cc1nc(Nc2ccccc2)sc1-c1ccccc1	0	30	i	0	-1	nt	nt	nt	nt
O=C(N/N=C1\CC(c2ccccc2)Oc2ccccc21)c1ccccn1 (centres undefined)	-4	13	i	-1	19	nt	nt	nt	nt
CCCC(NC(=O)Cc1c(C)c2cc3c(C)c(C)oc3c(C)c2oc1=O)C(=O)N[C@@H](Cc1ccccc1)C(=O)O (some centres undefined)	-12	-2	i	-4	7	nt	nt	nt	nt
COCc1cn(CC[C@@H]2CC[C@@H](NC(=O)c3ccncc3)[C@@H](CO)O2)nn1	nt	1	nt	nt	nt	nt	nt	nt	nt
Fc1ccc(C(CCNCc2cccs2)c2ccco2)cc1 (centres undefined)	56*	-6	i	0	3	nt	nt	nt	nt
O=C(N/N=C(\c1ccccc1)c1cccnc1)c1ccc(O)cc1	-3	-2	i	-2	15	nt	nt	nt	nt
Cc1ccccc1C(=O)c1cccn1CC(=O)NCCCN1CCCCC1	-3	-9	i	-1	12	nt	nt	nt	nt
Cn1c(CC(=O)Nc2ccc(F)cc2)nnc1SCC(=O)Nc1nncs1	6	2	i	1	23	nt	nt	nt	nt
CC(=O)Nc1ccc(NC(=O)CCc2nc3ccccc3c(=O)[nH]2)cc1	-36	nt	i	-2	1	nt	nt	nt	nt
C[C@@H]1CN([C@H](C)CO)C(=O)Cc2cc(NS(=O)(=O)c3ccc(F)cc3)ccc2O[C@H]1CN(C)S(=O)(=O)c1ccc(Cl)cc1	nt	-3	nt	nt	nt	nt	nt	nt	nt
CC(C(=O)NC(C)(C)C)N(C(=O)CS(=O)CC(=O)Nc1ccc(F)cc1)c1ccccc1F (centres undefined)	33*	5	i	1	2	nt	nt	nt	nt
COc1ccc(-n2nc(C(=O)NCC(=O)N3CCN(c4ccccc4F)CC3)c3ccccc3c2=O)cc1OC	nt	-9	i	-3	26	nt	nt	nt	nt
COCCN(C[C@H]1N[C@H](CO)[C@H]1c1ccc(-c2cccc(F)c2)cc1)C(C)=O	nt	-6	nt	nt	nt	nt	nt	nt	nt
c1ccc2oc(SCc3cn4ccccc4n3)nc2c1	-1	4	i	-2	-78*	3	92*	3	95*
